From PubChem BioAssay
Sampled rows, rich in hits. Any-hit rate of the full collection: about 3%.
TRPC6 inhibitor: mouse TRPC6 channel inhibition | hit rate 1.1% among 310,000 | B-score at 10 µM | Q61143 | HEK293-TRPC6, membrane potential dye, ACh-evoked depolarization; active compounds read low | AID 2553;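 active = B-score under library mean minus 3 SD, initial fluorescence not abnormally high, positive integrated signal ratio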;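 note: B-score derived from integrated fluorescence ratio over the kinetic read; more negative B-score means stronger inhibition of depolarization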
Target sequence (Q61143 whole entry, looked up): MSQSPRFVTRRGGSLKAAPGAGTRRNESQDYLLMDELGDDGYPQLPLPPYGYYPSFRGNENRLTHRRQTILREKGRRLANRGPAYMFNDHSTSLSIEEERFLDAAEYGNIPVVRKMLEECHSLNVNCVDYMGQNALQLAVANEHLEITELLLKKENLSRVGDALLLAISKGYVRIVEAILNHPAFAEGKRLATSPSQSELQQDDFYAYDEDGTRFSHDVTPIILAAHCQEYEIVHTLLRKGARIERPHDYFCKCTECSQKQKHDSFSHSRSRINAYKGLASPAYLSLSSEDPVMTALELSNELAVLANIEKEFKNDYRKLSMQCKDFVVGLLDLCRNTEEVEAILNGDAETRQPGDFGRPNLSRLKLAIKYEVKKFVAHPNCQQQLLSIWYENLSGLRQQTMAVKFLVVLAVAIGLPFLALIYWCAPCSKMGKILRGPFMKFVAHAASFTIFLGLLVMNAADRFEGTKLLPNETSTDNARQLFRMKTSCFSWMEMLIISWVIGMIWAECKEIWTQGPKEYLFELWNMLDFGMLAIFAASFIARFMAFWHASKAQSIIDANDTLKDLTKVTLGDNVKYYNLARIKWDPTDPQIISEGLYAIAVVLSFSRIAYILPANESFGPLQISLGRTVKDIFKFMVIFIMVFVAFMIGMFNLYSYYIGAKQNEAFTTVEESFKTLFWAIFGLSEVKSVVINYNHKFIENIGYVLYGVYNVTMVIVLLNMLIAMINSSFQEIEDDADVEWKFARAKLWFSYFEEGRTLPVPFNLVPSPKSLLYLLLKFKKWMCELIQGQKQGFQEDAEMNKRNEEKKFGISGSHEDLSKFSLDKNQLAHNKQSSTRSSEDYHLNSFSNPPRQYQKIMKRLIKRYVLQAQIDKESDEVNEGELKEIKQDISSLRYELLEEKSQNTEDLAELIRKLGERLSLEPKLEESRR
TRPC4 act: activators of mouse TRPC4 channel. B-score at 10 µM. hit rate 0.49% among 310,000. HEK293 TRPC4beta/mu-opioid, Fluo4 calcium fluorescence; active compounds read high. Q9QUQ5;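 active = B-score above 5 SD of library B-scores, and initial fluorescence ratio not above library mean plus 5 SD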;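 note: positive B-score marks a calcium rise read as TRPC4 activation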
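Material: HEK293 stable line with TRPC4beta plus mu-opioid receptor; technique: Fluo4 calcium-sensitive dye fluorescence, kinetic, 1 Hz baseline; timing: Fluo4 dye loading 45 min at room temperature, 110 s recording; controls: assay buffer as low control, maximal DAMGO as high control; read-out: integrated baseline-normalised fluorescence ratio, converted to per-well B score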
TRPC4 potent: allosterically enhances the mouse TRPC4 cation channel; hit rate 0.42% among 310,000; AID 2227; HEK293 TRPC4beta/mu-opioid, DAMGO EC20, Fluo-4 Ca2+ flux; active compounds read high; B-score at 10 µM; Q9QUQ5;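 active = B-score of calcium response area above 5 SD of library B-scores, with initial fluorescence ratio within 5 SD of library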;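 note: B-score of integrated fluorescence ratio over time as area under calcium response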
TRPC6 activator: activates the mouse TRPC6 cation channel; AID 2550; hit rate 0.13% among 310,000; HEK293-TRPC6 membrane potential dye fluorescence; active compounds read high; B-score at 10 µM; Q61143;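 active = B-score of the integrated fluorescence ratio above library mean plus 3 SD, and starting fluorescence ratio within library mean plus 5 SD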;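 note: higher score means more depolarization so channel activation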
TRPC4 block: TRPC4 (mouse) channel inhibition | HEK293 TRPC4beta/mu-opioid, DAMGO-evoked Fluo4 calcium flux; active compounds read low | AID 2247 | B-score at 10 µM | Q9QUQ5 | hit rate 0.39% among 300,000;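 active = B-score over 3 SD under the library average, no early fluorescence shift, positive overall ratio signal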
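Assay system: TRPC4beta/mu-opioid receptor HEK293 cell line; compound dosing: single concentration per test compound; detection: Fluo4 Ca2+ flux fluorescence; evaluation: per-well B score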
Kir21 block: Kir2.1 (mouse) channel inhibition. P35561. HEK293-Kir2.1, FluxOR thallium flux fluorescence; active compounds read low. B-score at 10 µM. hit rate 0.85% among 310,000. AID 1672;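 active = fluorescence ratio B-score at or below minus 3 SD of library scores, with starting-brightness B-score within 2 SD, cut at about -4.2 in these data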;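 note: channel flux triggered by added potassium and thallium sulfate stimulus; B-score of peak minus minimum fluorescence over baseline after thallium stimulus; more negative B-score means stronger Kir2.1 block with less thallium influx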
TRPC4 sel inh 2: second selectivity test of TRPC6 inhibitors: effect on mouse TRPC4; shares compounds with TRPC6 inhibitor; HEK293 TRPC4/MOR, membrane potential dye fluorescence; channel activated by saturating DAMGO dose; inhibition, % at 10 µM; hit rate 42% among 920;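 active = compounds whose fluorescence signal differed from control wells by over 3 SD, either direction, in both duplicate plates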
TRPC4 spec: mouse TRPC4 off-target activity of TRPC6 inhibitors. shares compounds with TRPC6 inhibitor. HEK293 TRPC4/mu-opioid, membrane potential fluorescence. activity change, negative = inhibition, % at 10 µM. hit rate 61% among 920. AID 2777;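 active = rise or fall in signal beyond 3 SD of buffer-only wells in both replicate plates, either sign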;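 note: integrated kinetic ratio of fluorescence range over baseline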
HEK293 MPD ctr 2-1: parental HEK293 nonspecific activity of TRPC6 inhibitors, second screen. shares compounds with TRPC6 inhibitor. parental HEK293 membrane potential dye fluorescence; maximal acetylcholine challenge after compound addition. signal change vs control, % at 10 µM. hit rate 31% among 920;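 active = membrane potential signal moving either way by over 3 SD of the maximum-effect control, in both duplicate plates, meaning non-specific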
HEK293 MPD ctr-1: parental HEK293 nonspecific activity of TRPC6 inhibitors; shares compounds with TRPC6 inhibitor; parental HEK293 membrane potential dye fluorescence; membrane potential signal change, % at 10 µM; hit rate 60% among 920;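 active = membrane potential signal shifting up or down by more than 3 SD of buffer-only wells, on both duplicate plates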
HEK293 MPD ctr-2: checks TRPC6 modulator effects in parental HEK293 cells; membrane potential dye fluorescence; membrane potential signal change, % at 10 µM; shares compounds with TRPC6 inhibitor; hit rate 51% among 2,400;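 active = membrane potential signal moves up or down beyond 5 SD from buffer-only wells, on both duplicate plates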
HEK293 MPD ctr 2-2: second counter-screen for TRPC6 modulators: effect in parental HEK293 cells; shares compounds with TRPC6 inhibitor; membrane potential dye fluorescence; after compound, maximal acetylcholine stimulation; inhibition, % at 10 µM; hit rate 14% among 2,400; AID 488926;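 active = membrane potential signal drops by more than 5 SD from the mean control signal, in both duplicate plates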;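 note: plate controls were acetylcholine ECmax control wells for no effect and buffer only wells for full effect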
TRPC4/MOR mod: mouse TRPC4 off-target activity of TRPC6 modulators; shares compounds with TRPC6 inhibitor; HEK293 TRPC4/mu-opioid, membrane potential fluorescence; percent change from control (negative = decrease, positive = increase), % at 10 µM; hit rate 69% among 2,400;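 active = membrane potential signal moved up or down beyond 5 SD of buffer control wells, in both duplicate plates, actives on both sides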;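 note: plate controls were assay buffer wells for no effect and DAMGO maximal-effect wells for full effect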
TRPC4/MOR inh 2: mouse TRPC4 off-target activity of TRPC6 modulators, second screen. inhibition, % at 10 µM. HEK293 TRPC4/mu-opioid, membrane potential dye fluorescence; stimulated with maximal-effect DAMGO. hit rate 55% among 2,400. shares compounds with TRPC6 inhibitor. AID 488928;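 active = drop in membrane potential signal beyond 5 SD of the control wells in both duplicate plates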;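 note: TRPC4 counter screen for TRPC6 hits run under conditions tuned for TRPC6 not TRPC4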
TRPC6 block conf: mouse TRPC6 inhibitor confirmation. shares compounds with TRPC6 inhibitor. HEK293-TRPC6, membrane potential dye, ACh-evoked depolarization. inhibition, % at 10 µM. hit rate 43% among 3,300;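 active = fluorescence ratio falls more than 5 SD below the full-stimulation control mean, in both duplicate runs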;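 note: integrated fluorescence ratio of peak minus minimum over baseline after agonist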
TRPC6 act conf: mouse TRPC6 activator confirmation; HEK293-TRPC6 membrane potential dye fluorescence, FDSS; activation, % at 10 µM; shares compounds with TRPC6 inhibitor; AID 488961; hit rate 11% among 2,800;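 active = ratio signal rise beyond 5 SD above unstimulated control wells' mean, seen in both duplicate runs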;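 note: plate controls were buffer EC0 wells for no effect and acetylcholine ECmax response for full effect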
Starred values were filed as active, the others as inactive; i = inactive; x = no result shown; + = active, no number.

SMILES	TRPC6 inhibitor	TRPC4 act	TRPC4 potent	TRPC6 activator	TRPC4 block	Kir21 block	HEK293 MPD ctr-2	HEK293 MPD ctr 2-2	TRPC4/MOR mod	TRPC4/MOR inh 2	TRPC6 block conf	TRPC6 act conf	others
CC1=NN(Cc2ccccc2)C(=O)C1C(c1ccccc1)C(C#N)C#N (stereo not drawn)	i	i	i	i	i	-0.07	x	x	x	x	x	x
O=C(NC1CCCC1)C(c1ccncc1)N(CCCN1CCOCC1)C(=O)c1ccc(-c2ccccc2)[nH]1 (stereo not drawn)	-5.13*	i	i	i	i	0.04	i	i	i	36.0%*	i	i
CC(C)C(C)NC(=O)COC(=O)C1CCN(S(=O)(=O)c2ccc3c(c2)OCCO3)CC1 (stereo not drawn)	-6.38*	i	i	i	i	-0.9	i	i	7.0%*	i	i	i
Cn1c(=O)c2c(nc(N3CCOCC3)n2CCc2ccccc2)n(C)c1=O	i	i	i	i	i	1.24	x	x	x	x	x	x
CCOC(=O)c1c[nH]c2c(Cl)c(Cl)ccc2c1=O	-9.97*	i	i	i	i	0.4	x	x	x	x	i	i	TRPC4 sel inh 2=i;TRPC4 spec=-24.6%*;HEK293 MPD ctr 2-1=i;HEK293 MPD ctr-1=-298.0%*
O=C(c1ccccc1)N1CCN(Cc2ccccc2C(F)(F)F)CC1	i	i	i	11.6*	i	0.5	i	i	18.0%*	i	x	133.5%*
CC(C)c1ccc(OCC(=O)Nc2c3c(nn2C(C)(C)C)CS(=O)(=O)C3)cc1	i	i	i	i	i	-0.01	x	x	x	x	x	x
COc1cc(/C=C(\C#N)c2nc3ccccc3[nH]2)cc(OC)c1O	-5.3*	i	i	13.7*	i	-6.99	612.0%*	i	99.5%*	57.5%*	i	i
CC(=O)c1ccc(OCCCN2CCCCC2)cc1	-5.14*	i	i	i	i	0.88	i	i	i	i	i	i
COc1cc(-c2nc3cnccn3c2Nc2ccc3c(c2)OCCO3)ccc1O	i	i	i	i	i	-0.58	x	x	x	x	x	x
CC(=O)c1ccc(OCCCC(=O)N2CCN(S(=O)(=O)c3ccc(C(C)C)cc3)CC2)cc1	-9.25*	i	i	i	i	1.19	x	x	x	x	i	x	TRPC4 sel inh 2=i;TRPC4 spec=-0.4%*;HEK293 MPD ctr 2-1=i;HEK293 MPD ctr-1=1.7%*
Cc1ccc(-c2csc(N=C(N)N)n2)c(C)c1	-5.45*	i	i	i	i	-8.34*	94.0%*	i	12.0%*	52.0%*	i	x
CC(=O)C1=C(C)NC(=S)NC1c1cc([N+](=O)[O-])ccc1O (stereo not drawn)	i	i	i	i	i	-0.32	x	x	x	x	x	x
O=C(NC1CC(=O)N(c2ccccc2)C1)C1CC1 (stereo not drawn)	i	i	i	i	i	-0.87	x	x	x	x	x	x
O=C(COc1ccccc1F)N1CCN(S(=O)(=O)/C=C/c2ccccc2)CC1	i	i	i	i	i	-0.2	x	x	x	x	x	x
CNS(=O)(=O)c1cc(Nc2ncnc3sccc23)ccc1C	i	i	i	i	i	-1.15	x	x	x	x	x	x
CCOC(=O)c1c(NC(=O)c2c(C(=O)O)cccc2[N+](=O)[O-])sc2c1CCCC2	i	i	i	29.5*	i	1.42	194.0%*	i	31.0%*	i	i	116.5%*
O=C(c1ccco1)N1CCN(S(=O)(=O)c2ccc(Oc3ccccc3)cc2)CC1	-12.7*	i	i	i	i	-0.06	x	x	x	x	i	i	TRPC4 sel inh 2=i;TRPC4 spec=2.1%*;HEK293 MPD ctr 2-1=232.5%*;HEK293 MPD ctr-1=1.1%*
O=C1CC(c2ccco2)CC(O)=C1C=NCCN1CCNCC1 (stereo not drawn)	-8.7*	i	i	i	i	0.89	x	x	x	x	i	i	TRPC4 sel inh 2=i;TRPC4 spec=i;HEK293 MPD ctr 2-1=i;HEK293 MPD ctr-1=i
COc1cccc2sc(N(CCN(C)C)C(=O)/C=C/c3cccs3)nc12	-6*	i	i	i	i	1.79	i	i	-9.5%*	71.5%*	43.0%*	i
C#CCOc1ccc(/C=C2/C(=O)ON=C2C)cc1Br	i	i	i	i	i	-0.61	x	x	x	x	x	x
Cc1nc(N)nc(N)c1CCCc1ccc(Cl)c(Cl)c1	-5.74*	i	i	i	i	-7.81*	i	i	i	50.5%*	40.5%*	i
O=C(Cc1ccc([N+](=O)[O-])cc1)Nc1ccc2c(c1)CCC2	-5.21*	i	i	i	i	-1.28	i	i	i	i	i	i
CCOc1cc(N2CCOCC2)c(OCC)cc1NC(=O)CN1C(=O)C2CC=CCC2C1=O (stereo not drawn)	i	i	i	i	i	1.72	x	x	x	x	x	x
O=C(c1ccc(OC2CCN(Cc3ccc(C(F)(F)F)cc3)CC2)cc1)N1CCCCC1	-6.28*	i	i	i	i	-0.26	126.0%*	i	i	43.5%*	66.5%*	x
